Here are results for 13 compounds from PMC5477668 (Journal of medicinal chemistry, 2017).

Molecules are shown by their SMILES.

Series [1] deals with T1, PAD2 (Homo sapiens, UniProt Q9Y2J8). Nature of the series: Target engagement assay with HEK293T/PAD2 cells. In kind it is cell-based.
The subject of series [2] is PAD1. Nature of the series: PAD1 inactivation kinetics. It counts as biochemical. An outline of the steps: (§1)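 Purified PAD enzyme (2.0 μM) was preincubated at 37 °C with various inactivator concentrations in 50 mM HEPES pH 7.6, 10 mM CaCl2 and 2 mM DTT. Aliquots taken over time were added to the same buffer containing 10 mM BAEE, run for 15 min, then quenched in liquid nitrogen. Citrulline was measured by COLDER. k_obs came from exponential decay fits, and k_inact and K_I from saturation fits. At least duplicate.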

Series [3] deals with T1, PAD2. Nature of the series: PAD2 inactivation kinetics. It counts as biochemical. The note with it: for PAD2 potency: as compared to BB-F-amidine (4a) and BB-Cl-amidine (4b); for fold increase in PAD2 potency and selectivity: relative to Cl-amidine; for fold more potent PAD2 inhibitor in vitro: than BB-Cl-amidine (4b); for PAD2-selectivity: up to, other isozyme not named; for fold decrease in PAD2 potency: compared to 30a. In short, it runs like this: as §1

For series [4], the system named is PAD4. Nature of the series: PAD4 inactivation kinetics. In kind it is biochemical. In short, it runs like this: as §1
Series [5] has as its system HEK293T/PAD2 cells. Nature of the series: Cellular uptake assay. It counts as in vitro ADME, human. An outline of the steps: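 HEK293T/PAD2 cells in HBS with 2 mM CaCl2 were treated with 0.5 μM ionomycin and test compound at 25 μM, as in the target engagement protocol. Cells were scraped, washed 4× with HBS, extracted in acetonitrile by sonication for 1 h at 0 °C, then cleared, filtered and analysed by LCMS. Analyte peak area was compared with the peak area of 25 μM compound injected directly.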

Series [6] relates to HEK293T cells. Description: Cytotoxicity study. In kind it is cell-based, human. The note with it: than BB-Cl-amidine (4b). In short, it runs like this:
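Human HEK293T cells were plated at 2.5 × 10⁶ cells/well. Next day they were exposed for 24 h to DMSO, Triton X-100, or a range of test-compound concentrations. Viability was read by XTT absorbance at 475 nm. EC50 came from an eight-point dose-response fit with range, slope factor and background terms.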

The mark [7] stands for this setting: as compared to BB-F-amidine (4a).
Setting [8] is: as compared to BB-Cl-amidine (4b).

T1 sequence (Q9Y2J8 whole entry): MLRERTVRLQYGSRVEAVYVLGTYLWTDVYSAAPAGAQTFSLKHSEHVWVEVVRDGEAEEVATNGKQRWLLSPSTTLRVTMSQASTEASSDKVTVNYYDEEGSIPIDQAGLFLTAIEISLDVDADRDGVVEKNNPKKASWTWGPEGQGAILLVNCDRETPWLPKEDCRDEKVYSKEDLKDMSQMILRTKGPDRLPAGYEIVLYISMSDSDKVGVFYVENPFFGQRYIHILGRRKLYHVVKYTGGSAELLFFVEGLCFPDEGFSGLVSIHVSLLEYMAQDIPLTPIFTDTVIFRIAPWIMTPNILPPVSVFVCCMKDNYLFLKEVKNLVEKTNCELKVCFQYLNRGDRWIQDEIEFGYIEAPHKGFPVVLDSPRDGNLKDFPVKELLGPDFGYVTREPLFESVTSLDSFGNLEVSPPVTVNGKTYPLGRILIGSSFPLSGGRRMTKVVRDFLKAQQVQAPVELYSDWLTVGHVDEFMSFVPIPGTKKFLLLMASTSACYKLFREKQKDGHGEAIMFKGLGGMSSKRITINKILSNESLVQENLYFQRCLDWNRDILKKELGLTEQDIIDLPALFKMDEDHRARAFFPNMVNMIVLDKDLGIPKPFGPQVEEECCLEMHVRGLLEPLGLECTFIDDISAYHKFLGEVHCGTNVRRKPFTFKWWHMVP

Take `N=C(CF)NCCC[C@H](NC(=O)c1ccc(-c2ccccc2)cc1)c1nc2ccccc2[nH]1` [4a]: the “fold less potent in the target engagement assay” value in series [1] (than BB-Cl-amidine (4b)) is recorded as ~ 3 fold.

`N=C(CF)NCCC[C@H](NC(=O)c1ccccc1C(=O)O)c1nc2ccccc2[nH]1` [9a]: the “fold increase in PAD1 inhibition” value in series [2] (setting [7]) amounted to 18 fold. The PAD2 potency result in series [3] is given as “relatively unaffected”. Further, in series [4] (setting [7]), the “fold increase in PAD4 inhibition” value worked out at 6.5 fold.

Regarding `N=C(CCl)NCCC[C@H](NC(=O)c1ccccc1C(=O)O)c1nc2ccccc2[nH]1` [9b], the “fold increase in PAD1 inhibition” value in series [2] (setting [8]) is on record as 1.8 fold. Also, the PAD2 potency result in series [3] is on record as “relatively unaffected”. Besides, the “fold increase in PAD4 inhibition” value in series [4] (setting [8]) is 2.3 fold.

On to `CCn1c([C@H](CCCNC(=N)CF)NC(=O)c2ccccc2C(=O)O)nc2ccccc21` [11a], for which the “fold increase in PAD2 inhibition” value in series [3] (setting [7]) is reported as 26 fold.

Regarding `N=C(CF)NCCC[C@H](NC(=O)c1cccc2c1C(=O)NC2)c1nc2ccccc2[nH]1` [14a], the “fold increase in PAD2 inhibition” value in series [3] (as compared to 9a) is on record as ~ 7 fold; in series [3] (setting [7]) it was ~ 9 fold. Further, the “fold increase in PAD4 inhibition” value in series [4] (as compared to 9a) was ~ 1.4 fold.

For the compound `CCn1c([C@H](CCCNC(=N)CF)NC(=O)c2cccc3c2C(=O)NC3)nc2ccccc21` [16a], the “occupancy of PAD2” value in series [1] (at 25 μM, HEK293T/PAD2 cells) is “roughly half as potent”. Besides, the “fold increase in PAD2 inhibition” value in series [3] (as compared to 9a) is reported as ~ 41 fold; in series [3] (setting [7]) it was ~ 51 fold.

`COc1cccc2c1nc([C@H](CCCNC(=N)CF)NC(=O)c1cccc3c1C(=O)NC3)n2C` [30a]: the “fold more compound able to enter HEK293T cells” value in series [5] (than 41a) was 6 fold. Moreover, in series [3], the “fold increase in PAD2 potency and selectivity” value is over 100 fold; the “fold more potent PAD2 inhibitor in vitro” value was 12–50 fold; the PAD2-selectivity result was “up to 106 fold”. The fold less cytotoxic in series [6] is over 30 fold.

For the compound `CCn1c([C@H](CCCNC(=N)CF)NC(=O)c2cccc3c2C(=O)NC3)nc2c(OC)cccc21` [31a], in series [3], the “fold decrease in PAD2 potency” value is given as 4 fold and the “fold more potent PAD2 inhibitor in vitro” value is listed as 12–50 fold. The fold less cytotoxic in series [6] was over 30 fold.

Turning to `CCOc1cccc2c1nc([C@H](CCCNC(=N)CF)NC(=O)c1cccc3c1C(=O)NC3)n2C` [32a], in series [3], the “fold decrease in PAD2 potency” value is listed as ~ 2 fold and the “fold more potent PAD2 inhibitor in vitro” value is recorded as 12–50 fold. In series [6], this compound gave a fold less cytotoxic of over 30 fold.

Regarding `CCOc1cccc2c1nc([C@H](CCCNC(=N)CCl)NC(=O)c1cccc3c1C(=O)NC3)n2C` [32b], in series [3], the “fold decrease in PAD2 potency” value is ~ 2 fold.

In the case of `COc1ccc2c(c1)nc([C@H](CCCNC(=N)CF)NC(=O)c1cccc3c1C(=O)NC3)n2C` [37a], in series [3], the “fold more potent PAD2 inhibitor in vitro” value is on record as 12–50 fold. For the same compound, in series [6], the fold less cytotoxic is listed as over 30 fold.

For the compound `CCN1Cc2cccc(C(=O)N[C@@H](CCCNC(=N)CF)c3nc4c(OC)cccc4n3C)c2C1=O` [41a], the “fold less compound internalized by the cell” value in series [5] (than unsubstituted lactams 30a, 31a, 32a, and 37a, mass spectrometry) is ~ 6 fold. Moreover, the “fold increase in PAD2 inhibition” value in series [3] (setting [7]) was over 300 fold. Also, in series [3], the “fold increase in PAD2 potency and selectivity” value is on record as over 100 fold; the PAD2-selectivity result is on record as “up to 106 fold”.

Consider `COc1cccc2c1nc([C@H](CCCNC(=N)CF)NC(=O)c1cccc3c1C(=O)N(C)C3)n2C` [49a], for which, in series [3], the “fold increase in PAD2 potency and selectivity” value is given as over 100 fold; the PAD2-selectivity result is listed as “up to 106 fold”.
